pIC50: −log10 of the molar value.
Key:
Assay type in all cases: functional, cell-based
PC-3 = assay: Cytotoxicity against human androgen-independent PC3 cells assessed as cell cell viability after 3 days by WST-1 cell proliferation assay; settings: PC-3, 72 h
How it was run: (§1)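 Human prostate cancer cells (LNCaP androgen-dependent; PC-3 and DU145 androgen-independent) were exposed to drug for 3 days, and viability was read by WST-1 proliferation assay. IC50 was taken as the drug concentration giving 50% inhibition of cell viability, reported as mean ± standard error of the mean.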

DU-145 = assay: Cytotoxicity against human androgen-independent DU145 cells assessed as inhibition of cell viability after 3 days by WST-1 cell proliferation assay; settings: DU-145, 72 h; how it was run: as §1
LNCaP = assay: Cytotoxicity against human androgen-dependent LNCAP cells assessed as inhibition of cell viability after 3 days by WST-1 cell proliferation assay; settings: 72 h; how it was run: as §1

Structure (SMILES)	pIC50 (PC-3)	pIC50 (DU-145)	pIC50 (LNCaP)
Cn1ccnc1/C=C/C(=O)/C=C/c1coc2ccccc2c1=O	5.55	5.35	5.64
CCn1ccnc1/C=C/C(=O)/C=C/c1coc2ccccc2c1=O	5.74	5.52	6.00
CCCn1ccnc1/C=C/C(=O)/C=C/c1coc2ccccc2c1=O	5.62	5.34	5.68
CCCCn1ccnc1/C=C/C(=O)/C=C/c1coc2ccccc2c1=O	5.70	5.37	5.70
CCCCCn1ccnc1/C=C/C(=O)/C=C/c1coc2ccccc2c1=O	5.68	5.57	5.74
CC(C)n1ccnc1/C=C/C(=O)/C=C/c1coc2ccccc2c1=O	5.64	5.48	5.92
CCC(C)n1ccnc1/C=C/C(=O)/C=C/c1coc2ccccc2c1=O (configuration not stated)	5.74	5.48	5.89
CC(C)CCn1ccnc1/C=C/C(=O)/C=C/c1coc2ccccc2c1=O	5.44	5.24	5.40
CCCC(C)n1ccnc1/C=C/C(=O)/C=C/c1coc2ccccc2c1=O (configuration not stated)	5.49	5.85	5.41
CCC(CC)n1ccnc1/C=C/C(=O)/C=C/c1coc2ccccc2c1=O	5.54	5.28	5.55
COc1cc(/C=C/C(=O)CC(=O)/C=C/c2ccc(O)c(OC)c2)ccc1O [CURCUMIN]			4.92
O=c1c(-c2ccc(O)cc2)coc2cc(O)cc(O)c12 [GENISTEIN]	4.16	< 4.00	4.43
O=c1c(O)c(-c2ccc(O)c(O)c2)oc2cc(O)cc(O)c12 [QUERCETIN]	< 4.00	< 4.00	4.34
